{
  "source": "PubChem BioAssay AID652191",
  "about": "(Vanderbilt Specialized Chemistry Center, 2013)",
  "note": "The source made the active and inactive calls. No rule for the calls is given here.",
  "data": [
    {"molecular_target": "Metabotropic glutamate receptor 5 (Rattus norvegicus) (UniProt P31424)", "sequence (P31424 whole entry, looked up)": "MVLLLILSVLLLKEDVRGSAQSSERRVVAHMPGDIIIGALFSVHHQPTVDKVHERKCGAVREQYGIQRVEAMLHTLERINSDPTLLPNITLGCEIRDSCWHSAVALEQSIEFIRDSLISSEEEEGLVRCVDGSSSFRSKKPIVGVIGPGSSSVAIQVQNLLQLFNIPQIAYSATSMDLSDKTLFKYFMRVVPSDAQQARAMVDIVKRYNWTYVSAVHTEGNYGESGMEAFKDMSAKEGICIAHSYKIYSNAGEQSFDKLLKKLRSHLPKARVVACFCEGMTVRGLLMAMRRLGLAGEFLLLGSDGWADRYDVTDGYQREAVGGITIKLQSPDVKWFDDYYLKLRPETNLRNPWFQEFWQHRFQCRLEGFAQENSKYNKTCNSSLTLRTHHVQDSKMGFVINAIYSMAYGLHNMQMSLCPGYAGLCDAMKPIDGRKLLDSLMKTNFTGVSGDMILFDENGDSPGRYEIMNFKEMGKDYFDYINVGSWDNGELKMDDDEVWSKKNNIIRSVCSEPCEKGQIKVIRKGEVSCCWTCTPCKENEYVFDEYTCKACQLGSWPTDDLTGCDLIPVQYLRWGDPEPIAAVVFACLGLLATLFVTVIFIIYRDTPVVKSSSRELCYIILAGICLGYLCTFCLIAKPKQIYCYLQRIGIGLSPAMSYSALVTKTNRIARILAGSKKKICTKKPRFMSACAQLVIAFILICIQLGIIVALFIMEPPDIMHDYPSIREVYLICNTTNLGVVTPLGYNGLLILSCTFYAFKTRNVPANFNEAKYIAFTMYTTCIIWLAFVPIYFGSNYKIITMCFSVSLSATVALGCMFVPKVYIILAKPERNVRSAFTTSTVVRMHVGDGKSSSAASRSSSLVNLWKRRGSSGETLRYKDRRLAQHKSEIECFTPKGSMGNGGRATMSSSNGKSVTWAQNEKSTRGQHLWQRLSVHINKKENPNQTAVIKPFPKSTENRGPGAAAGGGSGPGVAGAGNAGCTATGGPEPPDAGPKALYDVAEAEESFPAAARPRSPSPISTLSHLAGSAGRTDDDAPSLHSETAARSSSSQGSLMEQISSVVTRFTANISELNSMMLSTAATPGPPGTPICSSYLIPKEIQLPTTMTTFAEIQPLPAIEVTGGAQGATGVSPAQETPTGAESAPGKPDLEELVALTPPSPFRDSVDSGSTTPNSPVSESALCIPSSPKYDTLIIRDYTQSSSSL", "experiment": "[3H]methoxyPEPy displacement at rat mGlu5 – biochemical, HEK293A membranes, three-point Ki (AID 652191)", "conditions": "rmGlu5 HEK293A membranes", "method_in_brief": "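Material – membranes from HEK293A cells with stable rat mGlu5 expression · Amount – 50 µg membranes per well · Also added – 2 nM [3H]methoxyPEPy · Schedule – 1 h shaking incubation of membranes, radioligand and compound, room temperature · Signal – Filtration separating bound radioligand, then scintillation counting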", "values": [
      {"smiles": "O=C(c1ccc(C#Cc2cccc(F)c2)cn1)N1CC(F)C1", "Ki": "70 nM"},
      {"smiles": "O=C(c1ccc(C#Cc2cccc(F)c2)cn1)N1CC(O)(c2ccccc2)C1", "Ki": "inactive"},
      {"smiles": "O=C(c1ccc(C#Cc2cccc(F)c2)cn1)N1CCC(F)(F)CC1", "Ki": "4.42 nM"},
      {"smiles": "O=C(c1ccc(C#Cc2cccc(F)c2)cn1)N1CCC(F)(F)C1", "Ki": "10 nM"},
      {"smiles": "O=C(c1ccc(C#Cc2cccc(F)c2)nc1)N1CCC1", "Ki": "inactive"},
      {"smiles": "O=C(c1ccc(C#Cc2cccc(F)c2)cn1)N1CCCCCC1", "Ki": "3.82 nM"},
      {"smiles": "CNC(=O)c1ccc(C#Cc2cccc(F)c2)cc1", "Ki": "inactive"},
      {"smiles": "O=C(c1ccc(C#Cc2cccc(F)c2)cn1)N1CCC(O)CC1", "Ki": "inactive"},
      {"smiles": "O=C(c1ccc(C#Cc2cccc(F)c2)cn1)N1CC2CC2C1", "note": "(stereo not drawn)", "Ki": "10 nM"},
      {"smiles": "O=C(c1ccc(C#Cc2cccc(F)c2)cn1)N1CCOCC1", "Ki": "70 nM"},
      {"smiles": "O=C(c1ccc(C#Cc2cccc(F)c2)cn1)N1CCC1", "Ki": "40 nM"},
      {"smiles": "O=C(c1ccc(C#Cc2cccc(F)c2)nc1)N1CCOCC1", "Ki": "inactive"},
      {"smiles": "O=C(c1ccc(C#Cc2cccc(F)c2)cn1)N1CCCC1", "Ki": "20 nM"},
      {"smiles": "O=C(c1ccc(C#Cc2cccc(F)c2)cn1)N1CCCCC1", "Ki": "10 nM"},
      {"smiles": "O=C(c1ccc(C#Cc2cccc(F)c2)cc1)N1CCOCC1", "Ki": "inactive"},
      {"smiles": "CNC(=O)c1ccc(C#Cc2cccc(F)c2)cn1", "Ki": "inactive"},
      {"smiles": "CC1CCN1C(=O)c1ccc(C#Cc2cccc(F)c2)cn1", "note": "(stereo not drawn)", "Ki": "4.83 nM"},
      {"smiles": "O=C(c1ccc(C#Cc2cccc(F)c2)cc1)N1CCC1", "Ki": "40 nM"}
    ]}
  ]
}
